Columns and labels:
Format in all cases: functional
[1] = tested on: Neisseria gonorrhoeae; assay: Antimicrobial activity against Neisseria gonorrhoeae obtained from patient with uncomplicated gonorrhea expressing penA, penB and ponA mutant gene assessed as incidence of susceptible isolates by agar dilution method
Outline: (§1)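 Clinical isolates shipped frozen on dry ice to a central lab, recovered from cryobeads onto GC agar and subcultured once. MICs were determined by agar dilution on GC agar supplemented with PolyViteX, with strain ATCC 49226 as control. Isolates were classed susceptible, intermediate or resistant by current CLSI criteria. Genotypes were assigned by PCR, and by minisequencing with MALDI-TOF mass spectrometry.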

[2] = tested on: Neisseria gonorrhoeae; assay: Antimicrobial activity against Neisseria gonorrhoeae obtained from patient with uncomplicated gonorrhea expressing penA and mtrR mutant gene assessed as incidence of susceptible isolates by agar dilution method; outline: as §1
[3] = tested on: Neisseria gonorrhoeae; assay: Antimicrobial activity against Neisseria gonorrhoeae obtained from patient with uncomplicated gonorrhea expressing penA, ponA and mtrR mutant gene assessed as percentage intermediate isolates by agar dilution method; outline: as §1
[4] = tested on: Neisseria gonorrhoeae; assay: Antimicrobial activity against Neisseria gonorrhoeae obtained from patient with uncomplicated gonorrhea expressing penA and ponA mutant gene assessed as percentage intermediate isolates by agar dilution method; outline: as §1
[5] = tested on: Neisseria gonorrhoeae; assay: Antimicrobial activity against Neisseria gonorrhoeae obtained from patient with uncomplicated gonorrhea expressing penA, penB, ponA and mtrR mutant gene assessed as percentage intermediate isolates by agar dilution method; outline: as §1
[6] = tested on: Neisseria gonorrhoeae; assay: Antimicrobial activity against Neisseria gonorrhoeae obtained from patient with uncomplicated gonorrhea expressing beta-lactamase TEM-1 mutant gene assessed as incidence of resistant isolates by agar dilution method; outline: as §1
[7] = tested on: Neisseria gonorrhoeae; assay: Antimicrobial activity against Neisseria gonorrhoeae obtained from patient with uncomplicated gonorrhea assessed as incidence of susceptible isolates by agar dilution method
Outline: (§2)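 Agar dilution MICs on GC agar supplemented with PolyViteX, tested against penicillin, tetracycline and fluoroquinolones. Clinical isolates were shipped frozen on dry ice to a central laboratory, recovered from cryobeads on GC agar plates and subcultured once before testing. Strain ATCC 49226 served as the control. Isolates were classed susceptible, intermediate or resistant using current CLSI interpretive criteria.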

[8] = tested on: Neisseria gonorrhoeae; assay: Antimicrobial activity against Neisseria gonorrhoeae obtained from patient with uncomplicated gonorrhea expressing mtrR mutant gene assessed as incidence of resistant isolates by agar dilution method; outline: as §1
[9] = tested on: Neisseria gonorrhoeae; assay: Antimicrobial activity against Neisseria gonorrhoeae obtained from patient with uncomplicated gonorrhea expressing penA, penB and ponA mutant gene assessed as incidence of resistant isolates by agar dilution method; outline: as §1
[10] = tested on: Neisseria gonorrhoeae; assay: Antimicrobial activity against Neisseria gonorrhoeae obtained from patient with uncomplicated gonorrhea expressing beta-lactamase TEM-1 mutant gene assessed as percentage intermediate isolates by agar dilution method; outline: as §1
[11] = tested on: Neisseria gonorrhoeae; assay: Antimicrobial activity against Neisseria gonorrhoeae obtained from patient with uncomplicated gonorrhea expressing penA, penB and mtrR mutant gene assessed as incidence of susceptible isolates by agar dilution method; outline: as §1
[12] = tested on: Neisseria gonorrhoeae; assay: Antimicrobial activity against Neisseria gonorrhoeae obtained from patient with uncomplicated gonorrhea expressing mtrR mutant gene assessed as percentage intermediate isolates by agar dilution method; outline: as §1
[13] = tested on: Neisseria gonorrhoeae; assay: Antimicrobial activity against Neisseria gonorrhoeae obtained from patient with uncomplicated gonorrhea assessed as percentage intermediate isolates by agar dilution method; outline: as §2
[14] = tested on: Neisseria gonorrhoeae; assay: Antimicrobial activity against Neisseria gonorrhoeae obtained from patient with uncomplicated gonorrhea expressing beta-lactamase TEM-1 mutant gene assessed as incidence of susceptible isolates by agar dilution method; outline: as §1
[15] = tested on: Neisseria gonorrhoeae; assay: Antimicrobial activity against Neisseria gonorrhoeae obtained from patient with uncomplicated gonorrhea expressing penB mutant gene assessed as incidence of resistant isolates by agar dilution method; outline: as §1
[16] = tested on: Neisseria gonorrhoeae; assay: Antimicrobial activity against Neisseria gonorrhoeae obtained from patient with uncomplicated gonorrhea expressing penA, penB and mtrR mutant gene assessed as percentage intermediate isolates by agar dilution method; outline: as §1
[17] = tested on: Neisseria gonorrhoeae; assay: Antimicrobial activity against Neisseria gonorrhoeae obtained from patient with uncomplicated gonorrhea expressing penA mutant gene assessed as incidence of resistant isolates by agar dilution method; outline: as §1
[18] = tested on: Neisseria gonorrhoeae; assay: Antimicrobial activity against Neisseria gonorrhoeae obtained from patient with uncomplicated gonorrhea expressing penA, penB and ponA mutant gene assessed as percentage intermediate isolates by agar dilution method; outline: as §1
[19] = tested on: Neisseria gonorrhoeae; assay: Antimicrobial activity against Neisseria gonorrhoeae obtained from patient with uncomplicated gonorrhea expressing penA, penB, ponA and mtrR mutant gene assessed as incidence of resistant isolates by agar dilution method; outline: as §1
[20] = tested on: Neisseria gonorrhoeae; assay: Antimicrobial activity against Neisseria gonorrhoeae obtained from patient with uncomplicated gonorrhea expressing penA, ponA and mtrR mutant gene assessed as incidence of susceptible isolates by agar dilution method; outline: as §1
[21] = tested on: Neisseria gonorrhoeae; assay: Antimicrobial activity against Neisseria gonorrhoeae obtained from patient with uncomplicated gonorrhea expressing penA mutant gene assessed as percentage intermediate isolates by agar dilution method; outline: as §1
[22] = tested on: Neisseria gonorrhoeae; assay: Antimicrobial activity against Neisseria gonorrhoeae obtained from patient with uncomplicated gonorrhea expressing penB mutant gene assessed as percentage intermediate isolates by agar dilution method
Outline: (§3)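 Clinical N. gonorrhoeae isolates were shipped frozen on dry ice and recovered from cryobeads on GC agar. They were subcultured once and then tested by agar dilution on GC agar with PolyViteX supplement, with ATCC 49226 as the control strain. Susceptible, intermediate or resistant status was set by CLSI criteria. Genotype came from PCR for blaTEM-1/tet(M) and from primer-extension minisequencing with MALDI-TOF detection of SNPs.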

[23] = tested on: Neisseria gonorrhoeae; assay: Antimicrobial activity against Neisseria gonorrhoeae obtained from patient with uncomplicated gonorrhea expressing mtrR mutant gene assessed as incidence of susceptible isolates by agar dilution method; outline: as §1
[24] = tested on: Neisseria gonorrhoeae; assay: Antimicrobial activity against Neisseria gonorrhoeae obtained from patient with uncomplicated gonorrhea expressing penB mutant gene assessed as incidence of susceptible isolates by agar dilution method; outline: as §3
[25] = tested on: Neisseria gonorrhoeae; assay: Antimicrobial activity against Neisseria gonorrhoeae obtained from patient with uncomplicated gonorrhea expressing penA, ponA and mtrR mutant gene assessed as incidence of resistant isolates by agar dilution method; outline: as §1
[26] = tested on: Neisseria gonorrhoeae; assay: Antimicrobial activity against Neisseria gonorrhoeae obtained from patient with uncomplicated gonorrhea expressing penA and ponA mutant gene assessed as incidence of susceptible isolates by agar dilution method; outline: as §1
[27] = tested on: Neisseria gonorrhoeae; assay: Antimicrobial activity against Neisseria gonorrhoeae obtained from patient with uncomplicated gonorrhea expressing penA and ponA mutant gene assessed as incidence of resistant isolates by agar dilution method; outline: as §1
[28] = tested on: Neisseria gonorrhoeae; assay: Antimicrobial activity against Neisseria gonorrhoeae obtained from patient with uncomplicated gonorrhea expressing penA, penB and mtrR mutant gene assessed as incidence of resistant isolates by agar dilution method; outline: as §1
[29] = tested on: Neisseria gonorrhoeae; assay: Antimicrobial activity against Neisseria gonorrhoeae obtained from patient with uncomplicated gonorrhea expressing penA, penB, ponA and mtrR mutant gene assessed as incidence of susceptible isolates by agar dilution method; outline: as §1
[30] = tested on: Neisseria gonorrhoeae; assay: Antimicrobial activity against Neisseria gonorrhoeae obtained from patient with uncomplicated gonorrhea expressing penA mutant gene assessed as incidence of susceptible isolates by agar dilution method; outline: as §1
[31] = tested on: Neisseria gonorrhoeae; assay: Antimicrobial activity against Neisseria gonorrhoeae obtained from patient with uncomplicated gonorrhea expressing penA and penB mutant gene assessed as incidence of resistant isolates by agar dilution method; outline: as §1
[32] = tested on: Neisseria gonorrhoeae; assay: Antimicrobial activity against Neisseria gonorrhoeae obtained from patient with uncomplicated gonorrhea expressing penA and penB mutant gene assessed as percentage intermediate isolates by agar dilution method; outline: as §1
[33] = tested on: Neisseria gonorrhoeae; assay: Antimicrobial activity against Neisseria gonorrhoeae obtained from patient with uncomplicated gonorrhea expressing penA and penB mutant gene assessed as incidence of susceptible isolates by agar dilution method; outline: as §1
[34] = tested on: Neisseria gonorrhoeae; assay: Antimicrobial activity against Neisseria gonorrhoeae obtained from patient with uncomplicated gonorrhea expressing penA and mtrR mutant gene assessed as incidence of resistant isolates by agar dilution method; outline: as §1
[35] = tested on: Neisseria gonorrhoeae; assay: Antimicrobial activity against Neisseria gonorrhoeae obtained from patient with uncomplicated gonorrhea expressing penA and mtrR mutant gene assessed as percentage intermediate isolates by agar dilution method; outline: as §1
[36] = tested on: Neisseria gonorrhoeae; assay: Antimicrobial activity against Neisseria gonorrhoeae obtained from patient with uncomplicated gonorrhea assessed as incidence of resistant isolates by agar dilution method; outline: as §1
[37] = tested on: Neisseria gonorrhoeae; assay: Antimicrobial activity against Neisseria gonorrhoeae obtained from patient with uncomplicated gonorrhea expressing rpsJ and penB mutant gene assessed as incidence of susceptible isolates by agar dilution method; outline: as §3
[38] = tested on: Neisseria gonorrhoeae; assay: Antimicrobial activity against Neisseria gonorrhoeae obtained from patient with uncomplicated gonorrhea expressing rpsJ, penB and mtrR mutant gene assessed as percentage intermediate isolates by agar dilution method; outline: as §3
[39] = tested on: Neisseria gonorrhoeae; assay: Antimicrobial activity against Neisseria gonorrhoeae obtained from patient with uncomplicated gonorrhea expressing rpsJ and penB mutant gene assessed as percentage intermediate isolates by agar dilution method; outline: as §3
[40] = tested on: Neisseria gonorrhoeae; assay: Antimicrobial activity against Neisseria gonorrhoeae obtained from patient with uncomplicated gonorrhea expressing rpsJ, penB and mtrR mutant gene assessed as incidence of susceptible isolates by agar dilution method; outline: as §3
[41] = tested on: Neisseria gonorrhoeae; assay: Antimicrobial activity against Neisseria gonorrhoeae obtained from patient with uncomplicated gonorrhea expressing tetM mutant gene in combination with variants of other gene loci assessed as percentage intermediate isolates by agar dilution method; outline: as §3
[42] = tested on: Neisseria gonorrhoeae; assay: Antimicrobial activity against Neisseria gonorrhoeae obtained from patient with uncomplicated gonorrhea expressing rpsJ and mtrR mutant gene assessed as incidence of resistant isolates by agar dilution method; outline: as §3
[43] = tested on: Neisseria gonorrhoeae; assay: Antimicrobial activity against Neisseria gonorrhoeae obtained from patient with uncomplicated gonorrhea expressing rpsJ mutant gene assessed as incidence of susceptible isolates by agar dilution method; outline: as §3
[44] = tested on: Neisseria gonorrhoeae; assay: Antimicrobial activity against Neisseria gonorrhoeae obtained from patient with uncomplicated gonorrhea expressing rpsJ and mtrR mutant gene assessed as incidence of susceptible isolates by agar dilution method; outline: as §3
[45] = tested on: Neisseria gonorrhoeae; assay: Antimicrobial activity against Neisseria gonorrhoeae obtained from patient with uncomplicated gonorrhea expressing rpsJ mutant gene assessed as percentage intermediate isolates by agar dilution method; outline: as §3
[46] = tested on: Neisseria gonorrhoeae; assay: Antimicrobial activity against Neisseria gonorrhoeae obtained from patient with uncomplicated gonorrhea expressing rpsJ and penB mutant gene assessed as incidence of resistant isolates by agar dilution method; outline: as §3
[47] = tested on: Neisseria gonorrhoeae; assay: Antimicrobial activity against Neisseria gonorrhoeae obtained from patient with uncomplicated gonorrhea expressing rpsJ mutant gene assessed as incidence of resistant isolates by agar dilution method; outline: as §3
[48] = tested on: Neisseria gonorrhoeae; assay: Antimicrobial activity against Neisseria gonorrhoeae obtained from patient with uncomplicated gonorrhea expressing tetM mutant gene in combination with variants of other gene loci assessed as incidence of susceptible isolates by agar dilution method; outline: as §3
[49] = tested on: Neisseria gonorrhoeae; assay: Antimicrobial activity against Neisseria gonorrhoeae obtained from patient with uncomplicated gonorrhea expressing tetM mutant gene in combination with variants of other gene loci assessed as incidence of resistant isolates by agar dilution method; outline: as §3
[50] = tested on: Neisseria gonorrhoeae; assay: Antimicrobial activity against Neisseria gonorrhoeae obtained from patient with uncomplicated gonorrhea expressing rpsJ and mtrR mutant gene assessed as percentage intermediate isolates by agar dilution method; outline: as §3
[51] = tested on: Neisseria gonorrhoeae; assay: Antimicrobial activity against Neisseria gonorrhoeae obtained from patient with uncomplicated gonorrhea expressing rpsJ, penB and mtrR mutant gene assessed as incidence of resistant isolates by agar dilution method; outline: as §3

For `CC1(C)S[C@@H]2[C@H](NC(=O)Cc3ccccc3)C(=O)N2[C@H]1C(=O)O` [PENICILLIN G], the Activity [1] was 7.9%, the Activity [2] was 33.3% and the Activity [3] was 82.3%. It also gave an Activity [4] of 79.5%, an Activity [5] of 71.4% and an Activity [6] of 83.3%. It also gave an Activity [7] of 90.7%, an Activity [8] of 0% and an Activity [9] of 9.2%. The Activity [10] was 16.7%, the Activity [11] was 50% and the Activity [12] was 0%. It also gave an Activity [13] of 9.3%, an Activity [14] of 0% and an Activity [15] of 0%. The Activity [16] was 50%, the Activity [17] was 3.9% and the Activity [18] was 82.8%. For the same molecule, the Activity [19] was 17.3%, the Activity [20] was 9.7% and the Activity [21] was 47.1%. The Activity [22] was 0%, the Activity [23] was 100% and the Activity [24] was 100%. For the same molecule, the Activity [25] was 8%, the Activity [26] was 15.4% and the Activity [27] was 5.1%. It also gave an Activity [28] of 0%, an Activity [29] of 11.3% and an Activity [30] of 49%. The Activity [31] was 0%, the Activity [32] was 71.4% and the Activity [33] was 28.6%. It also gave an Activity [34] of 6.7%, an Activity [35] of 60% and an Activity [36] of 0%.

`O=C(O)c1cn(C2CC2)c2cc(N3CCNCC3)c(F)cc2c1=O` [CIPROFLOXACIN] showed an Activity [7] of 99.3%, an Activity [13] of 0.7% and an Activity [21] of 0%. It also gave an Activity [36] of 0%.

For `CN(C)[C@@H]1C(O)=C(C(N)=O)C(=O)[C@@]2(O)C(O)=C3C(=O)c4c(O)cccc4[C@@](C)(O)[C@H]3C[C@@H]12` [TETRACYCLINE], the Activity [37] was 20.7%, the Activity [38] was 23% and the Activity [7] was 83.5%. It also gave an Activity [39] of 25.3%, an Activity [40] of 20.9% and an Activity [41] of 0%. It also gave an Activity [8] of 0%, an Activity [42] of 46.2% and an Activity [43] of 30.5%. It also gave an Activity [12] of 0%, an Activity [13] of 16.5% and an Activity [44] of 26.9%. It also gave an Activity [45] of 50.8%, an Activity [46] of 54% and an Activity [21] of 0%. For the same molecule, the Activity [47] was 18.7%, the Activity [48] was 0% and the Activity [23] was 100%. The Activity [49] was 100%, the Activity [50] was 26.9% and the Activity [51] was 56.1%. For the same molecule, the Activity [36] was 0%.

Source: ChEMBL document CHEMBL1255358, “Relation between genetic markers of drug resistance and susceptibility profile of clinical Neisseria gonorrhoeae strains” (2008)
